TMEM16A inh – TMEM16A chloride channel inhibitors, primary screen, cell-based, HTS; Anoctamin-1 (Mus musculus), Q8BHY3; HEK293 TMEM16A/YFP iodide influx fluorescence, ionomycin; normalized B-score (activity score, 25-100; higher = stronger inhibition) at 10 µM; hit rate 1.2% among 310,000;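 active = ratio plate-corrected score three or more library SD toward inhibition, starting fluorescence score within five deviations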;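 note: score derived from kinetic fluorescence span divided by baseline fluorescence per well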
IMP-1 inh – IMP-1 metallo-beta-lactamase inhibitors, primary screen, biochemical, epi-absorbance readout, Pseudomonas aeruginosa enzyme; inhibition, % at 5.6 µM; AID 1556, 2009; hit rate 0.45% among 290,000; metallo-beta-lactamase IMP-1 (Pseudomonas aeruginosa); purified IMP-1, nitrocefin hydrolysis, epi-absorbance fluorescence;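 active = inhibition above the mean plus 3 SD of all compounds in the same screening run, cut at about 4.5% in these data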
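System: purified IMP-1; amount: IMP-1 0.2 nM before substrate addition; compound: single dose, 5.6 µM; times: 25 °C, 15 min preincubation, 25 min reaction; signal: Epi-absorbance via hydrolysed-nitrocefin quenching of white-plate fluorescence, 480/530 nm, EDTA stop; benchmarks: DMSO with and without IMP-1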
VIM-2 inh – VIM-2 metallo-beta-lactamase inhibitors, primary screen, biochemical, epi-absorbance readout, Pseudomonas aeruginosa enzyme | purified VIM-2, nitrocefin hydrolysis, epi-absorbance fluorescence | inhibition, % at 5.6 µM | hit rate 0.89% among 290,000;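 active = inhibition above the mean of all tested compounds plus 3 SD, cutoff set per screening run, cut at about 7.5% in these data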;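 note: red hydrolysis product quenches plate fluorescence so inhibitors raise well fluorescence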
CHT inh – inhibitors of human choline transporter CHT; B-score at 10 µM; CHT-expressing cells, membrane potential dye, choline response; hits give low values; hit rate 0.86% among 310,000; AID 488975, 2010;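 active = B-score over 3 SD under the library average, and starting fluorescence ratio not unusually high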;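 note: choline stimulus applied at its EC90 after an EC20 pre-addition; B-score computed on integrated fluorescence ratio after choline addition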
Target sequence (Q9GZV3 whole entry, looked up): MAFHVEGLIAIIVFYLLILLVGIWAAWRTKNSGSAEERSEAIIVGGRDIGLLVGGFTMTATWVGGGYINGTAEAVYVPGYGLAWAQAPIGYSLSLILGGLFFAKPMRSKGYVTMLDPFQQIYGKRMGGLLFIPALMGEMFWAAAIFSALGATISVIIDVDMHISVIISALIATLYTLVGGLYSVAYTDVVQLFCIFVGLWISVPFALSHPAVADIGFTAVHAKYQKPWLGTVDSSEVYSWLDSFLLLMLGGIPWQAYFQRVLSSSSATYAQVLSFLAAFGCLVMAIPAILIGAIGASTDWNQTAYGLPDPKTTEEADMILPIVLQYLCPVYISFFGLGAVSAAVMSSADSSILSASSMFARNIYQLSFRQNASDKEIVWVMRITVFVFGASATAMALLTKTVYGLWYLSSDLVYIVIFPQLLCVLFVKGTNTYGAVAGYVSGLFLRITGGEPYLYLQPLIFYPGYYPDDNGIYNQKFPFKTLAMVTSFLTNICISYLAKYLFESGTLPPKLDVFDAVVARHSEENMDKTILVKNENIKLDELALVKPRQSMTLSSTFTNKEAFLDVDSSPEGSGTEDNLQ
CHT PAM – CHT positive allosteric modulators, primary screen, cell-based, membrane potential dye, choline EC20; High affinity choline transporter 1 (Homo sapiens), Q9GZV3; CHT-expressing cells; hits give high values; LV-AA mutant CHT in HEK293 cells; B-score at 10 µM; hit rate 0.49% among 310,000; AID 488977, 2010;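 active = initial fluorescence not abnormally high and integrated response B-score, plate-corrected, over 3 SD above library mean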
TMEM16A act – TMEM16A chloride channel activators or potentiators, primary screen, cell-based, HTS; Anoctamin-1 (Mus musculus), Q8BHY3; HEK293 TMEM16A/YFP-H148Q/I152L, iodide quench fluorescence; hits give low values; B-score at 10 µM; hit rate 0.3% among 340,000; AID 623877, 2012;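 active = fluorescence-ratio B-score plate-corrected deviation score at least 3 library SD below zero, with starting fluorescence score within 5 deviations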;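 note: channel opened by trigger with iodide after compound preincubation; score built on the fluorescence ratio of max minus min over baseline; more negative score means more quench and so TMEM16A activation or potentiation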
CHT act confirm – CHT activators, confirmation, cell-based, membrane potential dye, duplicate. shares compounds with CHT PAM. CHT-expressing cells, membrane potential dye fluorescence (FDSS); % of choline EC20–EC90 response window; HEK293 expressing CHT LV-AA mutant; choline added at its EC20. activation, % at 10 µM. hit rate 91% among 2,500;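 active = primary screen active, with duplicate mean activation above negative control mean plus 3 SD, cut at about 11% in these data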
HEK293 MP dye – membrane potential response in parental HEK293 cells, counter-screen for CHT activator project, cell-based, membrane potential dye; shares compounds with CHT PAM; membrane potential dye fluorescence (FDSS); measured after EC20 choline addition; ratio readout change at 10 µM, hits read low; hit rate 62% among 2,500; AID 623908, 2012;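 active = duplicate-averaged ratio beyond 3 SD from buffer wells, up or down, though filed actives are nearly all decreases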
Hits are given with their value; n = inactive; x = no result shown. The list is not random: actives were taken first. Their share in the collection is about 3.4%.

SMILES	TMEM16A inh	IMP-1 inh	VIM-2 inh	CHT inh	CHT PAM	TMEM16A act	CHT act confirm	HEK293 MP dye
COc1ccccc1-n1nnnc1SC(C)C(=O)NC1CCCC1 (configuration not stated)	n	x	x	n	n	n	x	x
CCOC(=O)CSc1nc2sc3c(c2c(=O)n1C1CCCCC1)CCN(C)C3	n	n	n	n	8.05	n	27.2	-29.3
Cc1cc(N2CCOCC2)nc2ccc(NC(=S)NCCN(C)C)cc12	n	n	n	n	n	n	45	-33
CCN(CC)CCNC(=S)Nc1ccc2nc(N3CCN(C)CC3)cc(C)c2c1	n	n	n	n	n	n	45	-24
Cc1ccc(C(=O)N2CCN(c3ccccc3F)CC2)cc1S(=O)(=O)N1CCOCC1	n	n	n	n	n	n	x	x
O=C(CNC(=O)c1ccc(Br)o1)Nc1ccc(F)c(S(=O)(=O)N2CCOCC2)c1	x	x	x	x	x	n	x	x
Cc1cc(OC(C)C(=O)NCCN2CCOCC2)c2c(C)c(C)c(=O)oc2c1 (configuration not stated)	n	n	n	n	n	n	58.1	-55.6
CCOc1ccc(-n2c(SCC(N)=O)nc3sc4c(c3c2=O)CCN(C)C4)cc1	n	n	n	n	n	n	38.2	-32.8
CC(C)CC(C(=O)N1CCc2ccccc2C1)N1C(=O)c2ccccc2C1=O (configuration not stated)	n	n	n	n	n	n	39.3	n
Cc1nnc2n(C3CCCCC3)c(=O)c3c4c(sc3n12)CCC4	x	n	n	x	x	x	x	x
Fc1ccc(CSc2nncn2NCc2ccccc2)cc1	n	n	n	n	n	n	x	x
COc1ccc(-n2c(-c3ccc(Br)cc3)c[n+]3c2SC(C)C3)cc1 (configuration not stated)	n	n	n	n	n	n	36	-52
CCc1nc(SCc2cc(=O)[nH]c3ccccc23)c2c(C)c(C)sc2n1	x	x	x	x	x	n	x	x
O=C(COc1ccccc1F)Nc1ccc(S(=O)(=O)N2CCCC2)cc1	x	x	x	x	x	n	x	x
CCOC(=O)c1sc2nccc(OC)c2c1N=CN(C)C	n	n	n	n	6.6	n	63	-35
CCCOc1ccc(C(=O)N(CC(C)C)c2c(N)n(Cc3ccccc3)c(=O)[nH]c2=O)cc1	n	x	x	n	n	n	x	x
CC1CCCC12NC(=O)NC2=O (configuration not stated)	x	x	x	x	x	n	x	x
COC(=O)c1ccccc1S(=O)(=O)N1CCC(C(=O)OCC(=O)c2ccccc2OC)CC1	n	x	x	n	n	n	x	x
Cc1cc(Nc2cccc(F)c2)n2nc(C)nc2n1	n	n	n	n	n	n	x	x
CS(=O)(=O)c1ccc(Cl)c(NC(=O)CSc2n[nH]c(-c3cccs3)n2)c1	x	x	x	x	x	n	x	x
OCCNc1nc(-c2cccnc2)nc2ccccc12	n	n	n	n	n	n	x	x
O=C1C[C@H](NC(=O)OCc2ccccc2)CO1	x	x	x	x	x	n	x	x
CCOC(=O)c1c(N=CN(C)C)c2cc([N+](=O)[O-])cnc2n1C	n	n	n	n	n	n	38	-46
CC(=O)N1c2ccc(S(=O)(=O)N3CCCCC3)cc2CC1C(=O)NCc1ccccc1C (configuration not stated)	n	n	n	n	n	n	x	x
Cn1c(-c2ccc3ccccc3n2)nc2cnccc21	n	n	n	n	n	n	45	-40
SMILES	TMEM16A inh	IMP-1 inh	VIM-2 inh	CHT inh	CHT PAM	TMEM16A act	CHT act confirm	HEK293 MP dye
Cc1cc(N2CCOCC2)nc2ccc(NC(=S)NCCC(C)C)cc12	n	n	n	n	n	n	19	-25
O=C(N/N=C/C=C/c1cccc([N+](=O)[O-])c1)c1ccncc1	n	n	n	n	7.9	n	13	n
Cc1c(C)c2ccc(OCC(=O)N3CCN(C(=O)C4COc5ccccc5O4)CC3)cc2oc1=O (configuration not stated)	n	n	n	n	n	n	x	x
COc1ccc(C2c3cc(OC)c(OC)cc3CCN2C(=O)c2cccc([N+](=O)[O-])c2)cc1OC (configuration not stated)	n	n	n	n	n	n	29.0	n
NS(=O)(=O)c1ccc(NC(=O)CCC(=O)c2cccs2)cc1	n	n	n	n	n	n	x	x
COc1cc(C(=O)OCCCN2CCCN(CCCOC(=O)c3cc(OC)c(OC)c(OC)c3)CC2)cc(OC)c1OC	n	x	x	n	9.1	n	44	-31
CC[N+](CC)(CC)C/C=C/CN1CCCCC1	n	n	n	n	n	n	39.7	-42.5
O=C(CCCN1C(=O)S/C(=C/C=C/c2ccccc2)C1=O)Nc1ccc(C(=O)O)cc1	n	n	n	n	n	n	x	x
O=C(NCC(c1ccccc1)N1CCCC1)C1CCN(C(=O)Nc2ccccc2)CC1 (configuration not stated)	x	x	x	x	x	n	x	x
COc1ccc(-n2c(-c3ccc(Br)cc3)c[n+]3c2CCCCC3)cc1	n	n	n	n	11	n	62	n
C/C(=N/OC(=O)c1ccc(C)cc1)c1cccs1	n	n	n	n	n	n	x	x
CN(Cc1ccccc1)c1nc2c(c(=O)n(C)c(=O)n2C)n1CCCc1ccccc1	n	n	n	n	8.7	n	25	n
COc1ccc(-c2nnc(SCc3csc(N)n3)n2C)cc1	n	n	n	n	n	n	x	x
COc1ccc2nc(N/C(N)=N/C(=S)Nc3c(C)cccc3C)nc(C)c2c1	n	n	n	n	7.1	n	50	-41
O=C(COC(=O)C1CC2CCCC(C1)C2=O)NNC(=O)c1ccccc1F (configuration not stated)	n	x	x	n	n	n	x	x
CCn1cc(Cl)c(C(=O)Nc2nc3ccccc3n2CCN2CCCCC2)n1	n	n	n	n	9.6	n	53	-67
Cn1c(=O)c2c(nc(CN3CCN(c4cccc(Cl)c4)CC3)n2CCc2ccccc2)n(C)c1=O	n	n	n	n	9.3	n	24	n
O=C(Cn1c(=O)oc2cc(S(=O)(=O)N3CCCC3)ccc21)NC1CCCCC1	n	n	n	n	n	n	x	x
Cn1ccnc1-c1ccc(-c2nccn2C)cc1	n	n	n	n	10	n	64	-76
Cc1nn(-c2ccccc2)c(Cl)c1CN(C(=O)CCl)c1cccc2ccccc12	n	n	n	n	9	n	36	n

Screening results deposited in PubChem BioAssay by several laboratories.
